Reference: ChEMBL document CHEMBL4304792, “Cinnamonitrile Adjuvants Restore Susceptibility to β-Lactams against Methicillin-Resistant Staphylococcus aureus” (ACS Med Chem Lett, 2019)
Active and inactive are the calls of the source. The rule behind the calls is not given here.

How the values were obtained:
[1] = system: Staphylococcus aureus; assay: Potentiation of oxacillin induced antibacterial activity against Staphylococcus aureus MW2 NRS123 assessed as oxacillin MIC at 20 uM measured after 16 to 20 hrs in presence of 2% NaCl by microdilution broth method (reference value: 16 mg/L); assay type: functional
[2] = system: Staphylococcus aureus; assay: Potentiation of oxacillin induced antibacterial activity against Staphylococcus aureus NRS384 assessed as oxacillin MIC at 8 uM measured after 16 to 20 hrs in presence of 2% NaCl by microdilution broth method (reference value: 32 mg/L); assay type: functional
[3] = system: Staphylococcus aureus; assay: Potentiation of oxacillin induced antibacterial activity against Staphylococcus aureus MRSA252 assessed as oxacillin MIC at 16 uM measured after 16 to 20 hrs in presence of 2% NaCl by microdilution broth method (reference value: 256 mg/L); assay type: functional
[4] = system: Staphylococcus aureus; assay: Potentiation of oxacillin induced antibacterial activity against Staphylococcus aureus NRS119 assessed as oxacillin MIC at 20 uM measured after 16 to 20 hrs in presence of 2% NaCl by microdilution broth method (reference value: 256 mg/L); assay type: functional
[5] = system: Staphylococcus aureus; assay: Potentiation of oxacillin induced antibacterial activity against Staphylococcus aureus USA200-NRS383 assessed as oxacillin MIC at 20 uM measured after 16 to 20 hrs in presence of 2% NaCl by microdilution broth method (reference value: 128 mg/L); assay type: functional
[6] = system: Staphylococcus aureus; assay: Potentiation of oxacillin induced antibacterial activity against Staphylococcus aureus USA100-NRS382 assessed as oxacillin MIC at 20 uM measured after 16 to 20 hrs in presence of 2% NaCl by microdilution broth method (reference value: 64 mg/L); assay type: functional
[7] = system: Staphylococcus aureus; assay: Antibacterial activity against Staphylococcus aureus Mu50 NRS1 measured after 16 to 20 hrs in presence of 2% NaCl by microdilution broth method; assay type: functional
[8] = system: Staphylococcus aureus; assay: Antibacterial activity against Staphylococcus aureus NRS384 measured after 16 to 20 hrs in presence of 2% NaCl by microdilution broth method; assay type: functional
[9] = system: Staphylococcus aureus; assay: Potentiation of oxacillin induced antibacterial activity against Staphylococcus aureus MRSA252 assessed as oxacillin MIC at 20 uM measured after 16 to 20 hrs in presence of 2% NaCl by microdilution broth method (reference value: 256 mg/L); assay type: functional
[10] = system: Staphylococcus aureus; assay: Synergistic antibacterial activity against methicillin resistant Staphylococcus aureus NRS70 assessed as fractional inhibitory concentration index in presence of oxacillin by checkerboard assay; assay type: functional
How it was run: (§1)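 Checkerboard combinations of the adjuvant with oxacillin were tested against MRSA strains NRS1, NRS70 and NRS384. The fractional inhibitory concentration index (FICI) was derived from the combination MICs, and each interaction was classed as synergistic or indifferent (additive).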

[11] = system: Staphylococcus aureus; assay: Inhibition of recombinant […] N-terminal Stre-tagged Staphylococcus aureus NCTC8325 STK1 domain (1 to 348 residues) expressed in Escherichia coli BL21 star (DE3) assessed as decrease in phosphorylation at 100 uM using MBP as substrate measured after 20 mins in presence of [33P] gammaATP by SDS-PAGE
[12] = system: Staphylococcus aureus; assay: Inhibition of N-terminal His-tagged Staphylococcus aureus capA1ct/B2 expressed in Escherichia coli BL21 star (DE3) assessed as decrease in phosphorylation at 100 uM using MBP as substrate measured after 20 mins in presence of [33P] gammaATP by SDS-PAGE
[13] = system: Staphylococcus aureus; assay: Synergistic antibacterial activity against methicillin resistant Staphylococcus aureus Mu50 NRS1 assessed as fractional inhibitory concentration index in presence of oxacillin by checkerboard assay; assay type: functional; how it was run: as §1
[14] = system: Staphylococcus aureus; assay: Inhibition of C-terminal His-tagged Staphylococcus aureus NCTC8325 RsbW expressed in Escherichia coli BL21 star (DE3) assessed as decrease in phosphorylation at 100 uM using RsbV as substrate measured after 20 mins in presence of [33P] gammaATP by SDS-PAGE
[15] = system: Staphylococcus aureus; assay: Inhibition of N-terminal His-tagged Staphylococcus aureus NCTC8325 RsbV expressed in Escherichia coli BL21 star (DE3) assessed as decrease in phosphorylation at 100 uM measured after 20 mins in presence of [33P] gammaATP by SDS-PAGE
[16] = system: Staphylococcus aureus; assay: Inhibition of recombinant full length N-terminal Stre-tagged Staphylococcus aureus NCTC8325 STK1 expressed in Escherichia coli BL21 star (DE3) assessed as decrease in phosphorylation at 100 uM using MBP as substrate measured after 20 mins [33P] gammaATP by SDS-PAGE
[17] = system: Staphylococcus aureus; assay: Synergistic antibacterial activity against methicillin resistant Staphylococcus aureus NRS384 assessed as fractional inhibitory concentration index in presence of oxacillin by checkerboard assay; assay type: functional; how it was run: as §1

| MIC [1] | MIC [2] | MIC [3] | MIC [4] | MIC [5] | MIC [6] | MIC [7] | MIC [8] | MIC [9] | Compound | fractional inhibitory concentration index (FICI) [10] | inhibition [11] | inhibition [12] | fractional inhibitory concentration index (FICI) [13] | inhibition [14] | inhibition [15] | inhibition [16] | fractional inhibitory concentration index (FICI) [17] |
| --- | --- | --- | --- | --- | --- | --- | --- | --- | --- | --- | --- | --- | --- | --- | --- | --- | --- |
| 2 µg/mL | 8 µg/mL | 128 µg/mL | 0.12 µg/mL | ≥ 128 µg/mL | 1 µg/mL | 16 µg/mL | 16 µg/mL | 128 µg/mL | CS(=O)(=O)/C(C#N)=C/c1cc(-c2ccc(Cl)c(Cl)c2)ccc1F | – | – | – | – | – | – | – | – |
| ≤ 0.03 µg/mL | 2 µg/mL | 256 µg/mL | ≤ 0.03 µg/mL | ≥ 128 µg/mL | 0.25 µg/mL | ≥ 64 µg/mL | 32 µg/mL | 128 µg/mL | CS(=O)(=O)/C(C#N)=C/c1cc(Cc2ccc(Cl)c(Cl)c2)ccc1F | – | – | – | – | – | – | – | – |
| 0.25 µg/mL | 0.5 µg/mL | 128 µg/mL | 0.12 µg/mL | ≥ 128 µg/mL | 0.12 µg/mL | 16 µg/mL | 16 µg/mL | 2 µg/mL | N#C/C(=C\c1cc(Cc2ccc(Cl)c(Cl)c2)ccc1F)S(=O)(=O)c1ccccn1 | – | – | – | – | – | – | – | – |

Further lines, the compound ahead of its results:

| Compound | MIC [1] | MIC [2] | MIC [3] | MIC [4] | MIC [5] | MIC [6] | MIC [7] | MIC [8] | MIC [9] | fractional inhibitory concentration index (FICI) [10] | inhibition [11] | inhibition [12] | fractional inhibitory concentration index (FICI) [13] | inhibition [14] | inhibition [15] | inhibition [16] | fractional inhibitory concentration index (FICI) [17] |
| --- | --- | --- | --- | --- | --- | --- | --- | --- | --- | --- | --- | --- | --- | --- | --- | --- | --- |
| CS(=O)(=O)/C(C#N)=C/c1c(F)ccc(Cc2ccc(Cl)c(Cl)c2)c1F | ≤ 0.03 µg/mL | 32 µg/mL | 256 µg/mL | Active | ≥ 128 µg/mL | ≤ 0.03 µg/mL | 16 µg/mL | 16 µg/mL | 64 µg/mL | – | – | – | – | – | – | – | – |
| CS(=O)(=O)/C(C#N)=C/c1cc(Cc2ccc(Cl)c(Cl)c2)ccc1OC(F)(F)F | ≤ 0.03 µg/mL | 0.25 µg/mL | ≤ 0.03 µg/mL | Active | – | ≤ 0.03 µg/mL | 32 µg/mL | 16 µg/mL | Active | 0.28 | inactive | inactive | 0.28 | inactive | inactive | inactive | 0.38 |
